Each structure is given as a SMILES string.

Our source for the cytotoxicity values is ChEMBL document CHEMBL4513216, “Probing the Open Global Health Chemical Diversity Library for Multistage-Active Starting Points for Next-Generation Antimalarials” (ACS Infect Dis, 2020).

The nature of this data set: Toxicity liver stage against HepG2, at 10uM. To be noted: human, HepG2-A16-CD81EGFP cells; read-out: INHIBITION
Also noted: test concentration 10 uM, cell line HepG2-A16-CD81EGFP. It is filed as cell-based. An outline of the steps: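 Uninfected HepG2-A16-CD81EGFP cells, 3 × 10^3 per well, 1536-well, plated on prespotted compound at 10 μM final, parasite-free screening media added to match infected plates; puromycin 10 μM positive, DMSO 0.5% negative; run in parallel with 48 h PbLuc assay at 37 °C, 5% CO2; viability by CellTiter-Glo luminescence, normalized to controls.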
For `O=S1(=O)COCCN1Cc1ccc(F)c(C(F)(F)F)c1`, the cytotoxicity at 10 µM is 7.52%.

Consider `Cc1nccn1C1(C(=O)O)CCN(Cc2ccc3c(c2)OCCO3)CC1`, for which the cytotoxicity at 10 µM is -1.53%.

For the compound `N#Cc1ncn(CCC(=O)Nc2cc(Cl)ccc2Cl)n1`, the cytotoxicity at 10 µM is -161%.

For `Cc1noc(NC(=O)c2ccc(Br)s2)n1`, the cytotoxicity at 10 µM was -1.35%.

For the compound `Cn1c(CN2CCOC[C@H]2c2nc(C(C)(C)C)co2)nc2ccccc21`, the cytotoxicity at 10 µM is 4.78%.

On to `Cc1cc(S(=O)(=O)NCc2cccc(C(=O)N3CCCC3)c2)c(C)s1`, for which the cytotoxicity at 10 µM was 3.13%.

For `COCc1nc(C(=O)NS(=O)(=O)c2c(C)c(C)cc(C)c2C)cs1`, the cytotoxicity at 10 µM was -8.01%.

On to `CC(=O)NCC(=O)N1CCC2(CC1)CN(c1cccnc1)C(=O)CO2`, for which the cytotoxicity at 10 µM is 3.76%.

For `CN(Cc1ccco1)[C@@H]1CN(Cc2ccco2)[C@@H]2CCCO[C@H]12`, the cytotoxicity at 10 µM came out at 1.41%.

In the case of `COc1cc(NC(=O)NCCO)ccc1N1CCOC1=O`, the cytotoxicity at 10 µM was -0.803%.

`Cc1cc(C2CCCN(C(=O)CCc3cscn3)C2)n[nH]1` (stereo unspecified): the cytotoxicity at 10 µM was -0.939%.

Take `CO[C@@H]1CCN(S(=O)(=O)c2cccnc2)[C@@H]2CN(CC3CC3)C[C@@H]21`: the cytotoxicity at 10 µM was -65.7%.

`CN1CCCCC12CCN(c1nncs1)CC2`: the cytotoxicity at 10 µM amounted to 6.89%.

For `CCc1nc(CN2CCCN(c3cnc4ccccc4n3)CC2)no1`, the cytotoxicity at 10 µM amounted to 22%.

As to `COCCCN1CCc2cncnc2C1`, the cytotoxicity at 10 µM was -9.68%.

For `Cc1ccc(C(=O)N2CCC[C@@H]2Cn2nnc3c(O)nc(C)nc32)cc1`, the cytotoxicity at 10 µM is -10.3%.

For `COc1ccc(C)cc1NC(=O)C1CSc2ncc(C)c(=O)n2C1` (stereo unspecified), the cytotoxicity at 10 µM is -1.99%.

For `CCc1nccn1C1CCCN(C(=O)c2ccc(-n3ccnc3)cc2)C1` (stereo unspecified), the cytotoxicity at 10 µM is -10.8%.

For the compound `Cc1ccc(-c2cn[nH]c2C2CCCN(c3ccnc(C)n3)C2)cc1` (stereo unspecified), the cytotoxicity at 10 µM was -1.78%.

As to `O=C(NCc1csc(-c2cnccn2)n1)c1cnn2c1CCCC2`, the cytotoxicity at 10 µM was determined as 0.209%.

As for `O=C(CCNc1ccccc1)NC1CCN(C(=O)C2CCCCC2)CC1`, the cytotoxicity at 10 µM is 6.72%.

`CNC(=O)[C@H]1C[C@H]2CN(C(=O)Nc3ccccc3)C[C@@H]1O2`: the cytotoxicity at 10 µM stood at 1.91%.

For `CCCn1cc(NC(=O)c2cccc(CN3CC[C@H](O)C3)c2)nn1`, the cytotoxicity at 10 µM is -12.2%.

For the compound `CC(CNC(=O)Nc1cn[nH]c1)N1CCOCC1` (stereo unspecified), the cytotoxicity at 10 µM amounted to 1.92%.

For the compound `CC(C)CN1CCC(N2CCC(C(=O)N(C)C)CC2)CC1`, the cytotoxicity at 10 µM is 16.9%.

As to `CCOC(=O)CNC(=O)NCc1cccn1Cc1cccc(C)c1`, the cytotoxicity at 10 µM amounted to 9.24%.

Take `N#Cc1cccc(CN2CCCC2Cn2cncn2)c1` (stereo unspecified): the cytotoxicity at 10 µM was found to be 3.15%.

Take `CC(C)Oc1ccc(CNC(=O)NCC(C)(C)C(N)=O)cc1F`: the cytotoxicity at 10 µM is -24.8%.

With `CC(C)c1noc(CNc2ccc(OC(F)F)cc2OC(F)F)n1`, the cytotoxicity at 10 µM was 23.6%.

With `Cc1cc(C)n(CC2CN(Cc3nc(-c4ccoc4)no3)CCO2)n1` (stereo unspecified), the cytotoxicity at 10 µM was -8.13%.

In the case of `CCOc1ccccc1CNS(=O)(=O)c1ccc2c(c1)CCCC(=O)N2`, the cytotoxicity at 10 µM came out at 7.89%.

Regarding `Cc1nc(NC(=O)C2CCCN(C(N)=O)C2)sc1-c1ccccc1` (stereo unspecified), the cytotoxicity at 10 µM was determined as 9.31%.

Turning to `CNC(=O)NCc1nn(-c2ccccc2)c2c1CCC2`, the cytotoxicity at 10 µM was -10.8%.

Take `Cn1cc(C(=O)N[C@@H]2CN(Cc3ccc(F)cc3)[C@@H]3CCCO[C@@H]32)cn1`: the cytotoxicity at 10 µM was -1.31%.

Take `Cc1cc(C)nc(NC2CCc3nc(C)nn3C2)n1` (stereo unspecified): the cytotoxicity at 10 µM was 14.3%.

Consider `CC(=O)N1CCc2ccc(NC(=O)c3cn(C)nn3)cc2C1`, for which the cytotoxicity at 10 µM came out at 5.45%.

On to `O=C(NCCn1cnnc1C1CC1)c1c(O)cc(F)cc1F`, for which the cytotoxicity at 10 µM is -1.88%.

Regarding `COc1cccc2c(=O)n(Cc3cccnc3)cnc12`, the cytotoxicity at 10 µM was -7.85%.

For the compound `c1cncc(COC[C@H]2CC[C@H]3[C@H](CCN3Cc3cccs3)O2)c1`, the cytotoxicity at 10 µM worked out at 3.45%.

With `COCCN1CCN(CC(=O)N(C)Cc2ccc(F)cc2)CC1C` (stereo unspecified), the cytotoxicity at 10 µM was -145%.

Consider `Cc1ccc(C(=O)Nc2ccccc2F)n1C`, for which the cytotoxicity at 10 µM was determined as 0.339%.

As to `COCCc1noc(Cn2ccc3ncccc3c2=O)n1`, the cytotoxicity at 10 µM is -2.59%.

Consider `CC(C)CC(=O)N1CC(=O)c2sc(Nc3ccc(C#N)cc3)nc2C1`, for which the cytotoxicity at 10 µM was -0.279%.

Take `CCc1cnc(CCNS(C)(=O)=O)s1`: the cytotoxicity at 10 µM came to 2.17%.

Regarding `CN(C)C(C(=O)NC1(CO)CCCC1)c1ccc(F)cc1` (stereo unspecified), the cytotoxicity at 10 µM was -48.2%.

On to `CNc1cc(CNC(=O)c2cccnc2)nc(-c2ccncc2)n1`, for which the cytotoxicity at 10 µM was -9.88%.

Take `Cn1cnnc1CNC(=O)c1ccc(Br)cc1O`: the cytotoxicity at 10 µM is -4.06%.

As to `CC(C#N)NS(=O)(=O)c1cccc(C(C)C)c1` (stereo unspecified), the cytotoxicity at 10 µM worked out at 0.846%.

Regarding `CC(C)NC(=O)[C@H]1C[C@@H]2[C@@H](C1)OCCN2Cc1cnn(C)c1`, the cytotoxicity at 10 µM is 5.68%.

`COC(=O)C1CN(Cc2ccccc2C(C)(C)C#N)CCO1` (stereo unspecified): the cytotoxicity at 10 µM was -1.78%.

As to `CCc1cnc(CN2C(=O)CC3(CCSC3)C2=O)o1` (stereo unspecified), the cytotoxicity at 10 µM was -9.36%.

Turning to `CCn1cc(CN2CCCN(C(=O)c3ccccc3OC)CC2)cn1`, the cytotoxicity at 10 µM is -11.4%.

With `CN(C(=O)c1cccc(NCc2cccs2)c1)C(C1CC1)C1CC1`, the cytotoxicity at 10 µM was 8.41%.

Take `CN(C)S(=O)(=O)c1ccc(CSCC(=O)NC(C)(C)C)o1`: the cytotoxicity at 10 µM is -1.82%.

Take `CCc1noc(C(C)N2CCC(NC(=O)c3ccc(C)s3)CC2)n1` (stereo unspecified): the cytotoxicity at 10 µM was -9.9%.

As to `CN1C(=O)CC(c2cnn(C)c2)C12CCN(C(=O)c1ccnnc1)CC2` (stereo unspecified), the cytotoxicity at 10 µM was -74.4%.

For the compound `CC(C)CN1CCCC2(CCN(C(=O)c3cnccn3)C2)C1` (stereo unspecified), the cytotoxicity at 10 µM is 2.39%.

Regarding `Cc1ccc(CN2CC(C(=O)Nc3ccccc3)C3(CCOCC3)C2)s1` (stereo unspecified), the cytotoxicity at 10 µM is -17.5%.

As to `CC(=O)N1CCN(C(=O)C(C)Nc2ccc3ncsc3c2)CC1` (stereo unspecified), the cytotoxicity at 10 µM was -3.25%.

With `Cn1ncc2c(=O)[nH]c(CN3CCCC3CC3CCCCC3)nc21` (stereo unspecified), the cytotoxicity at 10 µM was -2.41%.

Regarding `CC1(C)CCC(CC(=O)O)c2ccccc21` (stereo unspecified), the cytotoxicity at 10 µM turned out to be 2.93%.

On to `CN(C)[C@@H]1CN(C(=O)c2cc3cccc(F)c3[nH]2)C[C@H]1O`, for which the cytotoxicity at 10 µM was -1.49%.

`Cc1ccc(S(=O)(=O)NCCc2nnc[nH]2)c2cccnc12`: the cytotoxicity at 10 µM was -5.93%.

Turning to `CC(C)=CCCC1(C)C=Cc2c(cc(C)n(CCC(=O)O)c2=O)O1` (stereo unspecified), the cytotoxicity at 10 µM worked out at 3.46%.

For the compound `CCn1ccnc1CN1CCN(C(C)C(=O)NCC(F)(F)F)CC1` (stereo unspecified), the cytotoxicity at 10 µM was 9.73%.

With `COc1ccccc1[C@@H]1CN(Cc2cc(C(C)(C)C)[nH]n2)C[C@H]1C(=O)O`, the cytotoxicity at 10 µM came out at 18.4%.

`CNC(=O)[C@@]12CCO[C@@H]1CCN(S(=O)(=O)c1cccnc1)C2`: the cytotoxicity at 10 µM was -3.3%.

As for `O=C(c1cc2cc(F)ccc2[nH]1)N1CCC(Nc2cccnn2)CC1`, the cytotoxicity at 10 µM is -5.97%.

On to `CCC[C@@H]1CN(Cc2c[nH]c(CC3CCCC3)n2)C[C@H]1C(=O)O`, for which the cytotoxicity at 10 µM was determined as 4.86%.

For the compound `COCCOC1CCN(C(=O)NCc2coc3ccccc23)CC1`, the cytotoxicity at 10 µM is -8.93%.

In the case of `Cc1ccc2c(c1)C1(CCNCC1)CC2NCCO` (stereo unspecified), the cytotoxicity at 10 µM is -105%.

For the compound `CN(CC1CC1)c1ccc2ccc(C(=O)NCCN3CCOCC3)cn12`, the cytotoxicity at 10 µM was found to be 5.57%.

As to `CCn1cc(CN2CCC(NS(C)(=O)=O)CC2)cc1C#N`, the cytotoxicity at 10 µM is -4.18%.

As to `CC(C)N1c2sc(-c3ccccc3)nc2CC1C(=O)NC1CCCC1` (stereo unspecified), the cytotoxicity at 10 µM worked out at 10.3%.

With `CC(CCc1ccccc1)N1CCC(C(=O)Nc2cnccn2)CC1` (stereo unspecified), the cytotoxicity at 10 µM was 13.2%.

`COc1cc2c(cc1CN1CCC3(CCCN(C)C3=O)C1)OCCO2` (stereo unspecified): the cytotoxicity at 10 µM turned out to be 6.33%.

Consider `COCCC1(CO)CCCN(C(=O)CCC(F)(F)F)C1` (stereo unspecified), for which the cytotoxicity at 10 µM is -2.86%.

In the case of `Cc1ocnc1C(=O)N1CCCC1c1ccc(C(=O)N2CCSCC2)s1` (stereo unspecified), the cytotoxicity at 10 µM is -5.37%.

In the case of `CCc1ccccc1NC(=O)CCc1cnn(C)c1`, the cytotoxicity at 10 µM was determined as 8.66%.

Turning to `CCn1cc(CN2CCCN(C(=O)c3ccccc3C)CC2)cn1`, the cytotoxicity at 10 µM is -5.65%.

Turning to `COCC(=O)N1CCC2(CC1)NC(=O)c1ccccc12`, the cytotoxicity at 10 µM worked out at 3.15%.

With `COc1ccc2cc(C3CN(C(=O)CN4CCCC4)CCO3)ccc2c1` (stereo unspecified), the cytotoxicity at 10 µM was -6.88%.

With `CC(NC(=O)Cc1ccccc1F)(C(N)=O)c1cccc(Cl)c1` (stereo unspecified), the cytotoxicity at 10 µM was determined as 17.6%.

Take `NCC1CCN(c2cnn(CCCn3cccn3)c(=O)c2)CC1`: the cytotoxicity at 10 µM is -52.8%.

Take `CC(=O)NCCc1ccc(S(=O)(=O)N(CC(C)C)C(C)C)s1`: the cytotoxicity at 10 µM came out at 18.8%.

Regarding `Cc1nc(CN2CCCN(C(=O)c3sccc3C#N)CC2)cs1`, the cytotoxicity at 10 µM was -7.98%.

Regarding `O=C(c1cccc(CNS(=O)(=O)c2ccc(F)cc2)c1)N1CCCC1`, the cytotoxicity at 10 µM was -8.57%.

As for `CCNC(=O)C1CCCN(C(=O)Nc2ccc3c(c2)CCCN3C)C1` (stereo unspecified), the cytotoxicity at 10 µM stood at 13.6%.

Turning to `CCNC(=O)c1ccc2c(c1)nc1n2CCN(C(C)C)C1`, the cytotoxicity at 10 µM is 9.35%.

Consider `CS(=O)(=O)N1CCO[C@@H]2CCN(Cc3ccncc3)CC[C@H]21`, for which the cytotoxicity at 10 µM was 1.15%.

Take `CC(C)n1[nH]c(=O)c2c1NC(=O)CSC2c1cccc(OCC(N)=O)c1` (stereo unspecified): the cytotoxicity at 10 µM was found to be 8.46%.

In the case of `CC(OCC(F)(F)F)C(=O)Nc1ccc(-n2cncn2)nc1` (stereo unspecified), the cytotoxicity at 10 µM came out at 3.44%.

As for `Cc1ccc(C(=O)N2CCCC(N)CC2)cc1N1CCNC1=O` (stereo unspecified), the cytotoxicity at 10 µM was -4.35%.

As to `O=C(Nc1ccc(-c2nc3c([nH]2)CCNC3)cc1)N1CCCC1`, the cytotoxicity at 10 µM is -4.36%.

On to `CNC(=O)c1cnc(C=Cc2cc(OC)c(O)c(OC)c2)s1`, for which the cytotoxicity at 10 µM stood at 1.64%.

For `COc1cccc(CNc2nnc(C(C)(C)C)o2)c1OC`, the cytotoxicity at 10 µM was -0.508%.
